Source: ChEMBL document CHEMBL4842372, “Discovery of ARD-2585 as an Exceptionally Potent and Orally Active PROTAC Degrader of Androgen Receptor for the Treatment of Advanced Prostate Cancer” (J Med Chem, 2021)
The source made the active and inactive calls. No cut-off for these calls is given here.

Columns and labels:
VCaP [1] = assay: Growth inhibition of human VCaP cells assessed as cell viability by WST-8 assay; type: functional, cell-based
[2] = target: Protein cereblon/Androgen receptor (Homo sapiens, UniProt P10275+Q96SW2); assay: Protac activity at CRBN/AR in human VCaP cells assessed as AR degradation after 24 hrs by Western blot analysis; type: cell-based
Sequence of Protein cereblon/Androgen receptor (Homo sapiens, UniProt P10275+Q96SW2) (P10275 whole entry): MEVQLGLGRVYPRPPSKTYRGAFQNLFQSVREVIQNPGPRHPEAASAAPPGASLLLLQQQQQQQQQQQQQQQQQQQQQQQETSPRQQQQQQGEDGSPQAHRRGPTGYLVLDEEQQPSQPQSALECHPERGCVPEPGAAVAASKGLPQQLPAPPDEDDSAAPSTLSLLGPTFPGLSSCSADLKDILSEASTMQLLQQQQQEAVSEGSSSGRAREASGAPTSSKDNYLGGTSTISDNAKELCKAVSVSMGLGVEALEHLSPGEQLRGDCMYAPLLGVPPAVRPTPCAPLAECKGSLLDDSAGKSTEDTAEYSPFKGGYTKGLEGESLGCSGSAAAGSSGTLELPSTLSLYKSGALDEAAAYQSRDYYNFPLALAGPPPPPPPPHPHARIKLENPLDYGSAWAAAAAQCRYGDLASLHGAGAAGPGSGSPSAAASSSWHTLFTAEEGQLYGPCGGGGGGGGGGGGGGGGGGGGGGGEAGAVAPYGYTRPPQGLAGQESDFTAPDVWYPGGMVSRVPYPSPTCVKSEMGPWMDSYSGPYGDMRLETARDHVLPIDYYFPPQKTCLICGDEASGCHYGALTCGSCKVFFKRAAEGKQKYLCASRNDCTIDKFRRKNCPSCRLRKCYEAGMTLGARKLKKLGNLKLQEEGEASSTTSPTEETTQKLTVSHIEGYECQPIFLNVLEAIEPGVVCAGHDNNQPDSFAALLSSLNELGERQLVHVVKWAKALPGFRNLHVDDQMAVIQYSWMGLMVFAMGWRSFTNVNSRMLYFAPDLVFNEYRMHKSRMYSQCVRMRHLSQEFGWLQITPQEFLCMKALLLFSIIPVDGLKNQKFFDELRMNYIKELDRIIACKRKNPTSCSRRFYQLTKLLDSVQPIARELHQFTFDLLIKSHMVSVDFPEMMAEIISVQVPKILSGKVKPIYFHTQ
Sequence of Protein cereblon/Androgen receptor (Homo sapiens, UniProt P10275+Q96SW2) (Q96SW2 whole entry): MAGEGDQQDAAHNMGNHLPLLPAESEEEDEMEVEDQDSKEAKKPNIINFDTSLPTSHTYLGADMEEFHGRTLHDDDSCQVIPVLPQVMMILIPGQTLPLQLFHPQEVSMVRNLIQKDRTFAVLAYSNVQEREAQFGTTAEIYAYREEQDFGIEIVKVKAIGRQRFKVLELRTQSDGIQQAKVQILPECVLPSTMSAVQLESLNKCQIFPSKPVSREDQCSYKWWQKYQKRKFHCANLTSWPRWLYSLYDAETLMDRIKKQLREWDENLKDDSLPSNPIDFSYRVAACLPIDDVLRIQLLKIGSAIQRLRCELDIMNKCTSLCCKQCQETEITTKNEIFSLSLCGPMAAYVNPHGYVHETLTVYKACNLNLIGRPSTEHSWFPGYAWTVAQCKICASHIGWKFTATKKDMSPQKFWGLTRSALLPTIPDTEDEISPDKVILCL

[3] = Oral bioavailability in SCID mouse at 3 mg/kg by LC-MS/MS analysis; type: ADME, organism-based; conditions: in vivo
VCaP [4] = assay: Antitumor activity against human VCaP cells xenografted in CB17:SCID mouse assessed as reduction in AR protein level in tumor at 10 mg/kg, po for 3 days measured at 6 hrs by Western blot analysis; type: functional; conditions: 72 h, time 3 day
How it was run: (§1)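 Male CB17 SCID mice bearing subcutaneous VCaP tumors (5 × 10^6 cells in Matrigel); dosed by oral gavage in 100% PEG200 at 10 mg/kg daily for 3 days; tumors harvested 3, 6 and 24 h post-dose, lysed in RIPA, Western blot for AR with GAPDH loading control, bands quantified by densitometry relative to loading control.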

[5] = Drug distribution in plasma of CB17:SCID mouse xenografted with human VCaP cells at 20 mg/kg, po measured at 6 hrs by LCMS analysis; type: ADME, organism-based
How it was run: (§2)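 Tumor-bearing male CB17 SCID mice (VCaP xenografts) given one 20 mg/kg oral dose in 100% PEG200, three mice per time point; plasma, tumor, liver, kidney, prostate and heart taken at 1, 6 and 24 h; tissues homogenised in water/acetonitrile, protein precipitated with cold acetonitrile, drug quantified by LC–MS/MS; ratios are tissue over plasma level.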

VCaP [6] = assay: Antitumor activity against human VCaP cells xenografted in CB17:SCID mouse assessed as reduction in AR protein level in tumor at 10 mg/kg, po for 3 days measured at 3 hrs by Western blot analysis; type: functional; conditions: 72 h, time 3 day; how it was run: as §1
[7] = Drug distribution in prostate gland of CB17:SCID mouse xenografted with human VCaP cells at 20 mg/kg, po measured at 24 hrs by LCMS analysis; type: ADME, organism-based; conditions: read-out: Drug uptake; how it was run: as §2
VCaP [8] = assay: Antitumor activity against human VCaP cells xenografted in CB17:SCID mouse assessed as reduction in AR protein level in tumor at 20 mg/kg, po measured for 6 to 24 hrs by Western blot analysis; type: functional, organism-based; conditions: time 6-24 hrs
How it was run: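 VCaP xenografts in male CB17 SCID mice grown to about 200 mm3; single oral gavage dose of 20 mg/kg in 100% PEG200; tumors collected at 6 and 24 h, RIPA lysates blotted for AR with GAPDH as loading control, band intensity normalised to loading control.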

LNCaP = assay: Growth inhibition of human LNCaP cells carrying AR T878A mutant assessed as cell viability by WST-8 assay; type: functional, cell-based
[9] = Drug distribution in tumor of CB17:SCID mouse xenografted with human VCaP cells at 20 mg/kg, po measured at 6 hrs by LCMS analysis; type: ADME, organism-based, Neoplasm; conditions: read-out: Drug uptake; how it was run: as §2
[10] = Drug distribution in prostate gland of CB17:SCID mouse xenografted with human VCaP cells at 20 mg/kg, po measured at 6 hrs by LCMS analysis; type: ADME, organism-based; conditions: read-out: Drug uptake; how it was run: as §2
[11] = target: Protein cereblon/Androgen receptor (Homo sapiens, UniProt P10275+Q96SW2, T878A); conditions: lncap
Sequence of Protein cereblon/Androgen receptor (Homo sapiens, UniProt P10275+Q96SW2, T878A) (P10275 whole entry T878A, stated change not applied): as the sequence (P10275 whole entry) above, with T878A counted along it
Sequence of Protein cereblon/Androgen receptor (Homo sapiens, UniProt P10275+Q96SW2, T878A) (Q96SW2 whole entry, stated change not applied): as the sequence (Q96SW2 whole entry) above

VCaP [12] = assay: Antitumor activity against human VCaP cells xenografted in CB17:SCID mouse assessed as reduction in AR protein level in tumor at 10 mg/kg, po for 3 days measured at 24 hrs by Western blot analysis; type: functional; conditions: 72 h, time 3 day; how it was run: as §1
[13] = Drug distribution in plasma of CB17:SCID mouse xenografted with human VCaP cells at 20 mg/kg, po measured at 24 hrs by LCMS analysis; type: ADME, organism-based; how it was run: as §2
[14] = Volume of distribution at steady state in SCID mouse at 1 mg/kg, iv by LC-MS/MS analysis; type: ADME, organism-based; conditions: in vivo, read-out: Vdss
How it was run: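 Male mice were used, three sacrificed per time-point, with 300 μL blood collected and plasma stored at −80 °C. Drug was quantified by a validated LC–MS/MS method on a C18 column with a 0.1% formic acid water/acetonitrile gradient at 0.4 mL/min. PK parameters were derived by noncompartmental analysis.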

[15] = Drug distribution in tumor of CB17:SCID mouse xenografted with human VCaP cells at 20 mg/kg, po measured at 24 hrs by LCMS analysis; type: ADME, organism-based, Neoplasm; conditions: read-out: Drug uptake; how it was run: as §2
[16] = AUC (0 to t) in SCID mouse at 1 mg/kg, iv by LC-MS/MS analysis; type: ADME, organism-based; parameters: dose 1 mg/kg; conditions: in vivo
How it was run: (§3)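 Male mice were given a single intravenous dose. Plasma drug levels were measured by a validated LC–MS/MS method (C18 column, 0.1% formic acid water/acetonitrile gradient, 0.4 mL/min). Parameters came from noncompartmental analysis.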

[17] = Half life in SCID mouse at 1 mg/kg, iv by LC-MS/MS analysis; type: ADME, organism-based; conditions: in vivo; how it was run: as §3
[18] = AUC (0 to t) in SCID mouse at 3 mg/kg, po by LC-MS/MS analysis; type: ADME, organism-based; parameters: dose 3 mg/kg; conditions: in vivo
How it was run: (§4)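 Nontumor-bearing male mice were given a single oral gavage dose in 100% PEG200. Three mice were sacrificed per time point, and 300 μL blood was taken from each for plasma, stored at −80 °C. Drug was quantified by LC–MS/MS on a C18 column with a 0.1% formic acid water/acetonitrile gradient at 0.4 mL/min. Parameters came from noncompartmental analysis.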

[19] = Half life in SCID mouse at 3 mg/kg, po by LC-MS/MS analysis; type: ADME, organism-based; conditions: in vivo; how it was run: as §4
[20] = Cmax in SCID mouse at 3 mg/kg, po by LC-MS/MS analysis; type: ADME, organism-based; parameters: route oral, dose 3 mg/kg; conditions: in vivo; how it was run: as §4
[21] = Tmax in SCID mouse at 3 mg/kg, po by LC-MS/MS analysis; type: ADME, organism-based; conditions: in vivo; how it was run: as §4

With `CC1(C)C(=O)N(c2ccc(C#N)c(C(F)(F)F)c2)C(=S)N1c1ccc(C(=O)N2CCN(C3CCN(c4ccc5c(c4)C(=O)N(C4CCC(=O)NC4=O)C5=O)CC3)CC2)c(F)c1` (centres undefined) the IC50 (VCaP [1]) was greater than 1000 nM.
Compound `N#Cc1ccc(O[C@H]2CC[C@H](NC(=O)c3ccc(N4CCN(CC5CN(c6ccc7c(c6)C(=O)N(C6CCC(=O)NC6=O)C7=O)C5)CC4)cc3)CC2)cc1Cl` (some centres undefined) has a DC50 [2] of 0.3 nM and an IC50 (VCaP [1]) of 6.7 nM.
Work on `N#Cc1ccc(O[C@H]2CC[C@H](NC(=O)c3ccc(NCCCCCCCCCNc4ccc5c(c4)C(=O)N(C4CCC(=O)NC4=O)C5=O)cc3)CC2)cc1Cl` (some centres undefined) yielded a DC50 [2] of 3.2 nM.
For `N#Cc1ccc(O[C@H]2CC[C@H](NC(=O)c3ccc(NCCCCNc4ccc5c(c4)C(=O)N(C4CCC(=O)NC4=O)C5=O)cc3)CC2)cc1Cl` (some centres undefined), the DC50 [2] was 1.1 nM.
`N#Cc1ccc(O[C@H]2CC[C@H](NC(=O)c3ccc(N4CCN(CCCCCNc5ccc6c(c5)C(=O)N(C5CCC(=O)NC5=O)C6=O)CC4)cc3)CC2)cc1Cl` (some centres undefined) gave a DC50 [2] of 0.9 nM.
Compound `N#Cc1ccc(OC2CCN(C(=O)c3ccc(N4CCC(N5CCN(c6ccc7c(c6)C(=O)N(C6CCC(=O)NC6=O)C7=O)CC5)CC4)cc3)CC2)cc1Cl` (centres undefined) has an IC50 (VCaP [1]) greater than 1000 nM.
Work on `CN(c1ccc(C#N)c(Cl)c1)[C@H]1CC[C@H](NC(=O)c2ccc(N3CCN(CC4CN(c5ccc6c(c5)C(=O)N(C5CCC(=O)NC5=O)C6=O)C4)CC3)cc2)CC1` (some centres undefined) yielded an F [3] of 30%.
For `CN(c1ccc(C#N)c(Cl)c1)[C@H]1CC[C@H](NC(=O)c2ccc(N3CCN(C4CCN(c5ccc6c(c5)C(=O)N(C5CCC(=O)NC5=O)C6=O)CC4)CC3)cc2)CC1` (some centres undefined), the inhibition in vivo at 10 mg/kg (VCaP [4]) was 70%, the F [3] was 29% and the concentration at 6 h [5] was 37 ng/mL. For the same compound, the inhibition in vivo at 10 mg/kg (VCaP [6]) was 74%, the concentration at 24 h [7] was 83 ng/g and the inhibition (VCaP [8]) was “Active”. The IC50 (VCaP [1]) was 0.8 nM, the IC50 (LNCaP) was 22.3 nM and the concentration at 6 h [9] was 120 ng/g. The concentration at 6 h [10] was 58 ng/g, the DC50 [11] was 0.4 nM and the inhibition in vivo at 10 mg/kg (VCaP [12]) was 20%. For the same compound, the concentration at 24 h [13] was 38 ng/mL, the Vd [14] was 2.6 L/kg and the concentration at 24 h [15] was 176 ng/g.
`N#Cc1ccc(O[C@@H]2CCCN(C(=O)c3ccc(N4CCC(N5CCN(c6ccc7c(c6)C(=O)N(C6CCC(=O)NC6=O)C7=O)CC5)CC4)cc3)CC2)cc1Cl` (some centres undefined) showed an IC50 (VCaP [1]) greater than 1000 nM.
In the case of `N#Cc1ccc(O[C@H]2CC[C@H](NC(=O)c3ccc(NCCCCCCNc4ccc5c(c4)C(=O)N(C4CCC(=O)NC4=O)C5=O)cc3)CC2)cc1Cl` (some centres undefined), the DC50 [2] is reported as 0.6 nM.
For `N#Cc1ccc(O[C@H]2CC[C@H](NC(=O)c3ccc(N4CCN(CCNc5ccc6c(c5)C(=O)N(C5CCC(=O)NC5=O)C6=O)CC4)cc3)CC2)cc1Cl` (some centres undefined), the DC50 [2] was 0.8 nM.
In the case of `N#Cc1ccc(O[C@H]2CC[C@H](NC(=O)c3ccc(N4CCN(CCCNc5ccc6c(c5)C(=O)N(C5CCC(=O)NC5=O)C6=O)CC4)cc3)CC2)cc1Cl` (some centres undefined), the DC50 [2] is reported as 2.7 nM.
Compound `N#Cc1ncc(N2C(=O)C3(CCC3)N(c3ccc(C(=O)N4CCN(C5CCN(c6ccc7c(c6)C(=O)N(C6CCC(=O)NC6=O)C7=O)CC5)CC4)c(F)c3)C2=S)cc1C(F)(F)F` (centres undefined) has an IC50 (VCaP [1]) greater than 1000 nM.
For `CN(c1ccc(C#N)c(Cl)c1)[C@H]1CC[C@H](NC(=O)c2ccc(N3CCC(N4CCN(c5ccc6c(c5)C(=O)N(C5CCC(=O)NC5=O)C6=O)CC4)CC3)cc2)CC1` (some centres undefined), the F [3] was 44%, the concentration at 6 h [5] was 208 ng/mL and the concentration at 24 h [7] was 4 ng/g. The concentration at 6 h [9] was 306 ng/g, the concentration at 6 h [10] was 67 ng/g and the concentration at 24 h [13] was 65 ng/mL. The concentration at 24 h [15] was 137 ng/g.
`N#Cc1ccc(O[C@H]2CC[C@H](NC(=O)c3ccc(N4CCC(N5CCN(c6ccc7c(c6)C(=O)N(C6CCC(=O)NC6=O)C7=O)CC5)CC4)cc3)CC2)cc1Cl` (some centres undefined) gave a DC50 [2] of 0.2 nM, an AUC(0-t) [16] of 2420 ng·h/mL and an F [3] of 30%. The half-life [17] was 6.1 h, the AUC(0-t) [18] was 2150 ng·h/mL and the half-life [19] was 5.6 h. It also gave a Cmax [20] of 207 ng/mL, a Tmax [21] of 4 h and a Vd [14] of 3 L/kg.
